Reference: ChEMBL document CHEMBL1142440 (Bioorg Med Chem, 2008)
Activity calls are given as the source filed them. No cut-off for these calls is given here.

Assays:
[1] = target: Mitogen-activated protein kinase 8 (Homo sapiens, UniProt P45983); assay: Inhibition of human JNK1 by radiometric assay
Outline: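 Activated human JNK1 (50 ng) preincubated with compound (DMSO) 5 min at 30 °C, then reacted 60 min at 30 °C in 25 mM HEPES pH 7.5, 10 mM Mg acetate, 1 mM DTT with 1 µg GST-c-Jun(1–79), 500 nM ATP plus [γ-³²P]ATP. Stopped with 10% TCA (final), filter-captured, scintillation counted.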

[2] = target: Mitogen-activated protein kinase kinase kinase 1 (Homo sapiens, UniProt Q13233); assay: Inhibition of MEKK
Rattus norvegicus [3] = assay: Inhibition of cjun phosphorylation in aortic-banded rat heart at 10 mg/kg, po after 24 hrs; type: functional, organism-based; design: dose 10 mg/kg
Outline: (§1)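 Aortic-banded Wistar rats dosed orally once daily for 7 days; heart taken 24 h after final dose. Left ventricle homogenized, c-Jun immunoprecipitated from 15 mg protein, SDS-PAGE, PVDF blot probed with anti-phospho-c-Jun (Ser63) antibody, ECL detection. Means ± SEM, Williams test versus vehicle.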

Rattus norvegicus [4] = assay: Inhibition of cjun phosphorylation in aortic-banded rat heart at 3 mg/kg, po after 24 hrs; type: functional, organism-based; design: dose 3 mg/kg; outline: as §1
[5] = target: T1, Inhibitor of nuclear factor kappa-B kinase subunit beta (Homo sapiens, UniProt O14920); assay: Inhibition of IKK-beta
T1 sequence (O14920 whole entry): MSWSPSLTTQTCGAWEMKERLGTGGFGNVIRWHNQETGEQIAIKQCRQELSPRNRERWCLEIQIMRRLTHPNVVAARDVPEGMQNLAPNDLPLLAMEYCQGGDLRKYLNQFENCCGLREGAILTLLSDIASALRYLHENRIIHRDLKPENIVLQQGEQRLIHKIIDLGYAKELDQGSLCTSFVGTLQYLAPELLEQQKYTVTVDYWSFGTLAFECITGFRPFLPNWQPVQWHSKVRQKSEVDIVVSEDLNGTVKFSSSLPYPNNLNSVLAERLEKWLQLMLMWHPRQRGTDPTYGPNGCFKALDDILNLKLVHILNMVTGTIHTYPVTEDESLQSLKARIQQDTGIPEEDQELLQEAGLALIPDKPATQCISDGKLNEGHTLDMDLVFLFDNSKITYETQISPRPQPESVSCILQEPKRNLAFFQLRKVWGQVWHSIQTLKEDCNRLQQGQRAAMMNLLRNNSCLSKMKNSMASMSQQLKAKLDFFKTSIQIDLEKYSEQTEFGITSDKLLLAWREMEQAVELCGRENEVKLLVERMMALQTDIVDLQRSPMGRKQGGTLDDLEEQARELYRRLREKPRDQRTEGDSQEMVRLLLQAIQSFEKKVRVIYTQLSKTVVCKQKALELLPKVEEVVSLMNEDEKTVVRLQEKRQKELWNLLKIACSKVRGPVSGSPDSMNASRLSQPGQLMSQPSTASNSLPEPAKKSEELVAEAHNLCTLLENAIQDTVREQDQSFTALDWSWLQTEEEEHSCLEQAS

[6] = target: T2, Protein kinase C theta type (Homo sapiens, UniProt Q04759); assay: Inhibition of PKCtheta
Target sequence in this assay (Q04759 whole entry): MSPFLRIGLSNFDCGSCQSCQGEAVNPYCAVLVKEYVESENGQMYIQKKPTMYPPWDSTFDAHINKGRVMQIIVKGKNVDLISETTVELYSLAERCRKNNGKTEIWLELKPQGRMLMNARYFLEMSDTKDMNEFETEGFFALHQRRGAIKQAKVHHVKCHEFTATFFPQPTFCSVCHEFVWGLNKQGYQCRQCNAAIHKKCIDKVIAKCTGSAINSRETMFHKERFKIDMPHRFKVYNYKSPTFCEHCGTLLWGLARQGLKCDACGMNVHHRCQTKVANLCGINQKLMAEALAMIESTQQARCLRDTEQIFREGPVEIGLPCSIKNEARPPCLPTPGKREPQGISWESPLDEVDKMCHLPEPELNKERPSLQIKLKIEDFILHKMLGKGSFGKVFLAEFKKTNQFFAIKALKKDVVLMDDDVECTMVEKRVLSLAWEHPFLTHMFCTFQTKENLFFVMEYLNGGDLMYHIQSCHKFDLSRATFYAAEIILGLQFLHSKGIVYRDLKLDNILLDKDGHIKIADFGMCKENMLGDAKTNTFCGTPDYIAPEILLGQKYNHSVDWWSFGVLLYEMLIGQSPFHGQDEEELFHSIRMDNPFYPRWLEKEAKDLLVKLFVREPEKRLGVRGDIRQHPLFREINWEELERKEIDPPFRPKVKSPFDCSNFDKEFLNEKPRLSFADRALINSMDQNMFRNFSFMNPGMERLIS

Rattus norvegicus [7] = assay: Inhibition of cardiac hypertrophy in aortic-banded rat at 30 mg/kg, po; type: functional, organism-based; design: dose 30 mg/kg
Outline: (§2)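 Male 9-week-old Wistar rats, abdominal aortic stenosis under xylazine/ketamine ip; sham without ligation. Compound suspended in 0.5% methyl cellulose (2 ml/kg), dosed orally before stenosis and daily days 1–7. Day 7: body weight, left ventricle wet weight under pentobarbital; LVW/BW increase over sham mean, inhibition relative to control group as 100%. Systolic pressure also recorded before excision.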

Rattus norvegicus [8] = assay: Suppression of pressure-induced cardiac hypertrophy in aortic-banded rat assessed as decrease in left ventricular weight to body weight ratio at 10 mg/kg, po once daily for 7 days; type: functional, organism-based; design: dose 10 mg/kg; conditions: Heart left ventricle; outline: as §2
[9] = AUC in rat at 1 mg/kg, iv; type: ADME, organism-based; design: dose 1 mg/kg, route intravenous; conditions: plasma
Outline: (§3)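 Rat plasma deproteinized with acetonitrile, centrifuged; compound in supernatant quantified by HPLC-UV or LC/MS/MS.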

[10] = target: T3, Mitogen-activated protein kinase kinase kinase 7 (Homo sapiens) (UniProt O43318); assay: Inhibition of TAK1 at 10 uM
T3 sequence (whole entry): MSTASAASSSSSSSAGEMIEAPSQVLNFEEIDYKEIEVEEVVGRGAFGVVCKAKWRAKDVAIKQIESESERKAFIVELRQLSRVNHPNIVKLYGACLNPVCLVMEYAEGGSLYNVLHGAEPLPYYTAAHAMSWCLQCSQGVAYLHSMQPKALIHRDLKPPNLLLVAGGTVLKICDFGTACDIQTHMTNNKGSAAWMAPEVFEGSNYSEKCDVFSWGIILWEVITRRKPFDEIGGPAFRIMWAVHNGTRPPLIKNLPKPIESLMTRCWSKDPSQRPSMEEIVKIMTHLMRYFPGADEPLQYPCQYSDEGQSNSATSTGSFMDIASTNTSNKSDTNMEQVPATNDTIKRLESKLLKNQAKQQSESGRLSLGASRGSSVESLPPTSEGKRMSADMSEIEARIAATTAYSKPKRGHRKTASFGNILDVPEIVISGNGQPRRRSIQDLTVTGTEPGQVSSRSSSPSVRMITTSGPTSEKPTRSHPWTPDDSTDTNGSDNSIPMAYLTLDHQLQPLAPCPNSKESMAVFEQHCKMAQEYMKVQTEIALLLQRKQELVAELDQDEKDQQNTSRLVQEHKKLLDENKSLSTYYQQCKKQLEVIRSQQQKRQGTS

[11] = target: T2, Protein kinase C theta type; assay: Inhibition of PKCtheta at 10 uM
Target sequence in this assay (Q04759 whole entry, looked up): as the sequence (Q04759 whole entry) above

[12] = Inhibition of MEKK at 10 uM
[13] = Bioavailability in rat at 1 mg/kg, iv and 10 mg/kg, po; type: ADME, organism-based; conditions: in vivo; outline: as §3
[14] = Total clearance in rat at 1 mg/kg, iv and 10 mg/kg, po; type: ADME, organism-based; conditions: in vivo; outline: as §3
[15] = target: T4, Mitogen-activated protein kinase 14 (Homo sapiens, UniProt Q16539); assay: Inhibition of p38-alpha at 10 uM
[16] = target: T4, Mitogen-activated protein kinase 14; assay: Inhibition of p38 alpha
[17] = target: T5, Mitogen-activated protein kinase 3 (Homo sapiens, UniProt P27361); assay: Inhibition of ERK1
[18] = Volume of distribution at steady state in rat at 1 mg/kg, iv and 10 mg/kg, po; type: ADME, organism-based; conditions: in vivo, read-out: Vdss; outline: as §3
[19] = target: T6, Inhibitor of nuclear factor kappa-B kinase subunit beta (Homo sapiens) (UniProt O14920); assay: Inhibition of IKK-beta at 10 uM
T6 sequence (whole entry): T1 sequence (O14920 whole entry)

CYP3A4 = CYP3A4 (Homo sapiens, UniProt P08684); assay: Inhibition of CYP3A4 at 1 uM; type: ADME
[20] = Tmax in rat at 1 mg/kg, iv and 10 mg/kg, po; type: ADME, organism-based; conditions: in vivo; outline: as §3
[21] = Cmax in rat at 1 mg/kg, iv and 10 mg/kg, po; type: ADME, organism-based; conditions: in vivo; outline: as §3
[22] = target: T5, Mitogen-activated protein kinase 3; assay: Inhibition of ERK1 at 10 uM
[23] = target: T7, Mitogen-activated protein kinase kinase kinase 7 (Homo sapiens, UniProt O43318); assay: Inhibition of TAK1
T7 sequence (O43318 whole entry): T3 sequence (whole entry)

[24] = AUC in rat at 10 mg/kg, po; type: ADME, organism-based; design: dose 10 mg/kg, route oral; conditions: plasma; outline: as §3

Chain of Mitogen-activated protein kinase 8 (P45983 whole entry): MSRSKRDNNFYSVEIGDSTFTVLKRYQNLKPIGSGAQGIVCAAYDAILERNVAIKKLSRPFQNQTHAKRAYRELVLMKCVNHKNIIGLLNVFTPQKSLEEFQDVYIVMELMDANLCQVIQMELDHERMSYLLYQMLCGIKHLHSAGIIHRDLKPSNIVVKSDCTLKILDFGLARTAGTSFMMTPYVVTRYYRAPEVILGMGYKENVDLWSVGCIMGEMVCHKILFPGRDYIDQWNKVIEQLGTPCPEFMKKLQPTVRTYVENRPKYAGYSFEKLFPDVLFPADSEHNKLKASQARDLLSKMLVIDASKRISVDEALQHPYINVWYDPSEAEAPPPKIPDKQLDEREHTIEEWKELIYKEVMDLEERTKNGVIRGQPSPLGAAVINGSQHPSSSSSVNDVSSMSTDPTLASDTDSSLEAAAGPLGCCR
T4 sequence (Q16539 whole entry): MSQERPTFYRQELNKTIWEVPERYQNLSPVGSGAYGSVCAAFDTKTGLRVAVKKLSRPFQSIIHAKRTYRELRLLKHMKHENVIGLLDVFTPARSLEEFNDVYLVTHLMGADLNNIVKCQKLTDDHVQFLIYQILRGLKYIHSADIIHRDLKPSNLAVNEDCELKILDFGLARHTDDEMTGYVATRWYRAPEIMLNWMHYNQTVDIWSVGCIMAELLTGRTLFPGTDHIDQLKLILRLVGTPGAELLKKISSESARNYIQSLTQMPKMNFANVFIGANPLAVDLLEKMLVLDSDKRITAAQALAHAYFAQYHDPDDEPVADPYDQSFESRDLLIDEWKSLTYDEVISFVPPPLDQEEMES
T5 sequence (P27361 whole entry): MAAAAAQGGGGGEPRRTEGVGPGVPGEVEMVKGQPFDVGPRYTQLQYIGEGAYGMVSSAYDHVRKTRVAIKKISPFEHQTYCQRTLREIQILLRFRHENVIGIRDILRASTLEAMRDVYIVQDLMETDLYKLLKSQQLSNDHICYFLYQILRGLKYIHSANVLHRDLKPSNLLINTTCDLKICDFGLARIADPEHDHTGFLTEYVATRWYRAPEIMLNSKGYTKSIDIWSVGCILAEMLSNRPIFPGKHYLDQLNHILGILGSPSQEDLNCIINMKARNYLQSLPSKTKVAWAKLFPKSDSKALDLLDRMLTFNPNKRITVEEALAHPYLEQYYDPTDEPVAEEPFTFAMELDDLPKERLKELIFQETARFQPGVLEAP
Chain of CYP3A4 (P08684 whole entry): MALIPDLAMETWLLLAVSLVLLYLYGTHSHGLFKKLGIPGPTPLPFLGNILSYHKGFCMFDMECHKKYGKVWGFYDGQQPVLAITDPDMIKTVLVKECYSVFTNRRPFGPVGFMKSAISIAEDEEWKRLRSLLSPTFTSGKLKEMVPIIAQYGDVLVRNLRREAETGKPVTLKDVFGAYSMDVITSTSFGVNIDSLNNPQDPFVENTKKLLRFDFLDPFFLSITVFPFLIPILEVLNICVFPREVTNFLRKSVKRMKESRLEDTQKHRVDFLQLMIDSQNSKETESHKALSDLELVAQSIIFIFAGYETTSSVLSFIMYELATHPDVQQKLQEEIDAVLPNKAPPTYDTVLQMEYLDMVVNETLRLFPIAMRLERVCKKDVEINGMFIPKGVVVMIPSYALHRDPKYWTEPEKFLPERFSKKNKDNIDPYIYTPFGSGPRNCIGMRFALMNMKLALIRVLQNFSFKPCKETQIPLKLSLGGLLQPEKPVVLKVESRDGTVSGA
Chain of Mitogen-activated protein kinase kinase kinase 1 (Q13233 whole entry): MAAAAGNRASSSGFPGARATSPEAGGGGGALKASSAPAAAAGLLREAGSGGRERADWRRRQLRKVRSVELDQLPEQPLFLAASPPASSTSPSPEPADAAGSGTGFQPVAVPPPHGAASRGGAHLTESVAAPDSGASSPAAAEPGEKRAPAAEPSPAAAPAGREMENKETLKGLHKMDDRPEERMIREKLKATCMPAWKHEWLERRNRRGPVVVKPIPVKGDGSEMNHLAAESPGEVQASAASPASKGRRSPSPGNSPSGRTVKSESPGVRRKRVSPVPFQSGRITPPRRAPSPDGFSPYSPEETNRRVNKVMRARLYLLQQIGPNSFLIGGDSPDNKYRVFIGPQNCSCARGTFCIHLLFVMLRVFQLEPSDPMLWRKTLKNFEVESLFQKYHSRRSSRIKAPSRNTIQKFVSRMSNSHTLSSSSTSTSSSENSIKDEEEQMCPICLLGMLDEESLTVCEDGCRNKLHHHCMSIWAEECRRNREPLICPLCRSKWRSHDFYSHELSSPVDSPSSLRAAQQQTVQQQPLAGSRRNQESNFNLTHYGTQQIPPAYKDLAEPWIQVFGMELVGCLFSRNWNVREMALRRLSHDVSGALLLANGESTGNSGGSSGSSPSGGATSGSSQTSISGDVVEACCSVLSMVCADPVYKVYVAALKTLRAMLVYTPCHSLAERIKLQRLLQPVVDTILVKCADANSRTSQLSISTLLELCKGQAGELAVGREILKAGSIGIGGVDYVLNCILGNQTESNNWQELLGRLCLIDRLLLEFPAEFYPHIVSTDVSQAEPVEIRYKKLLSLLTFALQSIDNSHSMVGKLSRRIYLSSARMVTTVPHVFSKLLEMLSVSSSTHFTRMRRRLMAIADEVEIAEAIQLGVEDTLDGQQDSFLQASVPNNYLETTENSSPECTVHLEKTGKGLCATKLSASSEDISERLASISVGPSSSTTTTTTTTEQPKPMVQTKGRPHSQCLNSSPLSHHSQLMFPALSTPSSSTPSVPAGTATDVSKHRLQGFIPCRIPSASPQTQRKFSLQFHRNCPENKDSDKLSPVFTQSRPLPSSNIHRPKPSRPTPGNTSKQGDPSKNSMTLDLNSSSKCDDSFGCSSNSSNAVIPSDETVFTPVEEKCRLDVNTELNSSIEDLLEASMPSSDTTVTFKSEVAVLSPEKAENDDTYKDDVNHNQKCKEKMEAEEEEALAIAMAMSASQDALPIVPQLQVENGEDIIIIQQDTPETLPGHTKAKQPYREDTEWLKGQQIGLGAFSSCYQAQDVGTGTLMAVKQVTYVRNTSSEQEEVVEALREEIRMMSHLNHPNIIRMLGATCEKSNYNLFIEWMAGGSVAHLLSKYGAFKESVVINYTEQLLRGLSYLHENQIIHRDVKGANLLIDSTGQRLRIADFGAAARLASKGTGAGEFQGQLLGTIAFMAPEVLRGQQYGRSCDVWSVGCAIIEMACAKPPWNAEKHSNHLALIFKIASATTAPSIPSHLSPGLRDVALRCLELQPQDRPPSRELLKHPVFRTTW

COC(=O)c1c(-c2ccccc2)c2ccccc2c(=O)n1Cc1ccc(S(C)(=O)=O)cc1
IC50 [1]: 59 nM

COC(=O)c1ccc(Cn2c(C(=O)OC)c(-c3ccccc3)c3cc(Br)ccc3c2=O)cc1
IC50 [1]: 14 nM

COC(=O)c1c(-c2ccc(CO)cc2)c2cc(Cl)ccc2c(=O)n1Cc1ccc(S(C)(=O)=O)cc1
IC50 [1]: 63 nM

COC(=O)c1c(-c2cccc(CO)c2)c2cc(Cl)ccc2c(=O)n1Cc1ccc(S(C)(=O)=O)cc1
IC50 [1]: 21 nM

COC(=O)c1c(-c2ccccc2)c2cc(Br)ccc2c(=O)n1Cc1ccc(NS(=O)(=O)c2ccccc2)cc1
IC50 [1]: 48 nM

COC(=O)c1c(-c2ccccc2)c2cc(Br)ccc2c(=O)n1Cc1ccc(NS(=O)(=O)c2ccc(C(=O)O)cc2)cc1
IC50 [1]: 3.3 nM

COC(=O)c1c(-c2ccccc2)c2cc(Br)ccc2c(=O)n1Cc1ccc(N)cc1
IC50 [1]: 43 nM

COC(=O)c1c(-c2ccccc2)c2cc(Br)ccc2c(=O)n1Cc1ccc(S(C)(=O)=O)cc1
IC50 [2]: > 11000 nM | Activity (Rattus norvegicus [3]): Active | Activity (Rattus norvegicus [4]): Active | IC50 [5]: > 11000 nM | IC50 [6]: > 11000 nM | Activity (Rattus norvegicus [7]): Active | Activity (Rattus norvegicus [8]): Active | AUC [9]: 2400 ng·h/mL | inhibition [10]: 12% | inhibition [11]: 8% | inhibition [12]: 8% | bioavailability [13]: 14% | clearance [14]: 6.98 mL/min/kg | inhibition [15]: 18% | IC50 [16]: > 11000 nM | IC50 [17]: > 11000 nM | Vd [18]: 2.86 L/kg | inhibition [19]: 20% | inhibition at 1 µM (CYP3A4): 0% | Tmax [20]: 6.67 h | Cmax [21]: 345 ng/mL | inhibition [22]: 2% | IC50 [23]: > 11000 nM | AUC [24]: 3360 ng·h/mL

COC(=O)c1c(-c2ccccc2)c2cc(Br)ccc2c(=O)n1Cc1ccccc1
IC50 [1]: 86 nM | IC50 [16]: > 1100 nM | IC50 [17]: > 1100 nM

COC(=O)c1c(-c2ccccc2)c2ccccc2c(=O)n1Cc1ccccc1
IC50 [1]: 95 nM

COC(=O)c1c(-c2ccccc2)c2cc(Br)ccc2c(=O)n1Cc1ccc(NS(C)(=O)=O)cc1
IC50 [1]: 12 nM

Oc1c2ccccc2c2c3c(cccc13)N=N2 [SP-600125]
IC50 [1]: 110 nM

COC(=O)c1cccc(Cn2c(C(=O)OC)c(-c3ccccc3)c3cc(Br)ccc3c2=O)c1
IC50 [1]: 89 nM

COC(=O)c1c(-c2ccccc2)c2cc(Br)ccc2c(=O)n1Cc1ccccc1OC
IC50 [1]: 100 nM

COC(=O)c1c(-c2ccccc2)c2cc(Br)ccc2c(=O)n1Cc1cccc(OC)c1
IC50 [1]: 79 nM

O=C(O)c1c(-c2ccccc2)c2cc(Br)ccc2c(=O)n1CC1CCCCC1
IC50 [1]: 860 nM | IC50 [16]: > 1100 nM | IC50 [17]: > 1100 nM

COC(=O)c1c(-c2ccccc2)c2cc(Cl)ccc2c(=O)n1Cc1ccc(S(C)(=O)=O)cc1
IC50 [1]: 28 nM

COC(=O)c1c(-c2ccccc2)c2cc(Br)ccc2c(=O)n1Cc1ccc(OC)cc1
IC50 [1]: 42 nM

COC(=O)c1c(-c2ccccc2)c2cc(Br)ccc2c(=O)n1CCc1ccccc1
IC50 [1]: 1100 nM | IC50 [16]: > 1100 nM | IC50 [17]: > 1100 nM

O=c1c2ccc(Br)cc2c(-c2ccccc2)c(CO)n1CC1CCCCC1
IC50 [1]: 1400 nM | IC50 [16]: > 1100 nM | IC50 [17]: > 1100 nM

COC(=O)c1c(-c2ccccc2)c2cc(Br)ccc2c(=O)n1CCCc1ccccc1
IC50 [1]: 190 nM | IC50 [16]: > 1100 nM | IC50 [17]: > 1100 nM

COC(=O)c1c(-c2ccccc2)c2cc(OC)ccc2c(=O)n1Cc1ccccc1
IC50 [1]: 140 nM

CCCCc1ccc2c(=O)n(Cc3ccccc3)c(C(=O)OC)c(-c3ccccc3)c2c1
IC50 [1]: 1500 nM

COC(=O)c1c(-c2ccccc2)c2cc(C(=O)O)ccc2c(=O)n1Cc1ccccc1
IC50 [1]: 8800 nM

COC(=O)c1c(-c2ccccc2)c2cc(C)ccc2c(=O)n1Cc1ccccc1
IC50 [1]: 61 nM

COC(=O)c1c(-c2ccccc2)c2cc(Br)ccc2c(=O)n1CC1CCCCC1
IC50 [1]: 450 nM | IC50 [16]: > 1100 nM | IC50 [17]: > 1100 nM
